The source of these data is ChEMBL document CHEMBL4765291, “Design, synthesis and biological evaluation of novel 3,4-dihydro-2(1H)-quinolinone derivatives as potential chitin synthase inhibitors and antifungal agents” (Eur J Med Chem, 2020).

≈ marks a conversion by molar mass, not a printed value.

The test system of one assay is Candida tropicalis. Briefly: Inhibition of Candida tropicalis ATCC 750 chitin synthase at 300 ug/ml using UDP-GlcNAc as substrate relative to control. The following applies: dose 300.0 µg/ml. A digest of the protocol: (§1)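 Chitin synthase prepared from C. tropicalis ATCC 750 by low- and high-speed centrifugation. DMSO stocks (10 mg/mL) diluted in 50 mM Tris-HCl pH 7.5; test concentrations 300–9.375 µg/mL. Chitin synthesized in WGA-coated wells, bound with WGA-HRP, washed, developed with TMB/H2O2, stopped with 2 M H2SO4, OD read. Duplicate; polyoxin B positive control.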
Turning to `COc1ccc(NC(=O)/C=C/C(=O)NC2Cc3ccccc3NC2=O)cc1` (centres undefined), the inhibition (commonly how much of the control response was suppressed) turned out to be 74.6%.
Still for that read-out and setting: in the case of `O=C(/C=C/C(=O)NC1Cc2ccccc2NC1=O)Nc1ccc([N+](=O)[O-])cc1` (centres undefined) it was 65.2%; in that of `Cc1cc(C)cc(NC(=O)/C=C/C(=O)NC2Cc3ccccc3NC2=O)c1` (centres undefined), 71.5%.

System in the next assay: not listed separately
Put plainly: Inhibition of Candida tropicalis ATCC 750 chitin synthase using UDP-GlcNAc as substrate.
Conditions: not given
A digest of the protocol: as §1
For the compound `COc1ccc(NC(=O)/C=C/C(=O)NC2Cc3ccccc3NC2=O)cc1` (centres undefined), half-maximal inhibition (IC50) was put at 210 µM.
Take `O=C(/C=C/C(=O)NC1Cc2ccccc2NC1=O)Nc1ccc([N+](=O)[O-])cc1` (centres undefined): it took 350 µM to reach half-maximal inhibition (IC50). This IC50 lies about 1.7-fold higher than the previous one.
On the same count and under the same terms, in the case of `Cc1cc(C)cc(NC(=O)/C=C/C(=O)NC2Cc3ccccc3NC2=O)c1` (centres undefined) it was 190 µM.

The next assay deals with Candida albicans. Put plainly: Antifungal activity against Candida albicans ATCC 90023 incubated for 48 hrs by two-fold broth dilution analysis. Type of assay: functional.
Conditions: not given
The method in brief:
(§2)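 Stock solutions in DMSO, diluted to 0.25–512 µg/mL; two-fold serial broth dilution in 96-well plates. Fungi grown on modified Sabouraud chloramphenicol agar (1% peptone, 2% glucose, […]). Incubated 48 h at 37 °C, then MIC (µg/mL) recorded. Fluconazole and polyoxin B as positive controls; each group tested in triplicate.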
In general terms: Dilution methods test growth across graded concentrations, often in twofold steps.
As for `COc1ccc(NC(=O)/C=C/C(=O)NC2Cc3ccccc3NC2=O)cc1` (centres undefined), the MIC (as a rule, the lowest concentration found to suppress growth) turned out to be 1 µg/mL (≈ 2.74 µM).
Regarding `O=C(/C=C/C(=O)NC1Cc2ccccc2NC1=O)Nc1ccc([N+](=O)[O-])cc1` (centres undefined), the MIC is 2 µg/mL (≈ 5.26 µM).
`Cc1cc(C)cc(NC(=O)/C=C/C(=O)NC2Cc3ccccc3NC2=O)c1` (centres undefined) returned an MIC of 2 µg/mL (≈ 5.5 µM).

The subject of a further assay is Cryptococcus neoformans. Briefly: Antifungal activity against Cryptococcus neoformans ATCC 32719 incubated for 48 hrs by two-fold broth dilution analysis. The class given is functional.
Conditions: not given
The method in brief:
as §2
With `COc1ccc(NC(=O)/C=C/C(=O)NC2Cc3ccccc3NC2=O)cc1` (centres undefined), the MIC is 16 µg/mL (≈ 43.8 µM).
As to `O=C(/C=C/C(=O)NC1Cc2ccccc2NC1=O)Nc1ccc([N+](=O)[O-])cc1` (centres undefined), 8 µg/mL (≈ 21 µM) was the least that counted as inhibitory (MIC).
On the same count and under the same terms, in the case of `Cc1cc(C)cc(NC(=O)/C=C/C(=O)NC2Cc3ccccc3NC2=O)c1` (centres undefined) it was 16 µg/mL (≈ 44 µM).

The test system of the next assay is Aspergillus flavus. Briefly: Antifungal activity against Aspergillus flavus ATCC 16870 incubated for 48 hrs by two-fold broth dilution analysis. The class given is functional.
Conditions: not given
The method in brief:
as §2
For `COc1ccc(NC(=O)/C=C/C(=O)NC2Cc3ccccc3NC2=O)cc1` (centres undefined), 2 µg/mL (≈ 5.47 µM) was the least that counted as inhibitory (MIC).
For the compound `O=C(/C=C/C(=O)NC1Cc2ccccc2NC1=O)Nc1ccc([N+](=O)[O-])cc1` (centres undefined), the MIC amounted to 2 µg/mL (≈ 5.26 µM).
The same measure, in the same setting: in the case of `Cc1cc(C)cc(NC(=O)/C=C/C(=O)NC2Cc3ccccc3NC2=O)c1` (centres undefined) it was 1 µg/mL (≈ 2.75 µM).

For a further assay, the system named is Staphylococcus aureus. Put plainly: Antibacterial activity against methicillin-resistant Staphylococcus aureus N. 315. Type of assay: functional.
Conditions: not given
The method in brief:
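Two-fold serial broth dilution in 96-well plates per national clinical standard; beef extract peptone medium (1% peptone, 0.3% beef extract, 0.5% NaCl, […]). Compounds from DMSO stock diluted to test concentrations; incubation 18–24 h. MIC recorded; each group tested independently in triplicate.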
Turning to `COc1ccc(NC(=O)/C=C/C(=O)NC2Cc3ccccc3NC2=O)cc1` (centres undefined), the MIC amounted to 256 µg/mL (≈ 701 µM).
As for `O=C(/C=C/C(=O)NC1Cc2ccccc2NC1=O)Nc1ccc([N+](=O)[O-])cc1` (centres undefined), the MIC came out at 256 µg/mL (≈ 673 µM).
Turning to `Cc1cc(C)cc(NC(=O)/C=C/C(=O)NC2Cc3ccccc3NC2=O)c1` (centres undefined), it took 512 µg/mL (≈ 1410 µM) to inhibit growth (MIC).

The next assay deals with Candida albicans. Put plainly: Antifungal activity against Candida albicans ATCC 76615 incubated for 48 hrs by two-fold broth dilution analysis.
Conditions: not given
The class given is functional. The method in brief: as §2
`COc1ccc(NC(=O)/C=C/C(=O)NC2Cc3ccccc3NC2=O)cc1` (centres undefined) yielded a minimal inhibitory concentration (MIC) of 2 µg/mL (≈ 5.47 µM).
Take `O=C(/C=C/C(=O)NC1Cc2ccccc2NC1=O)Nc1ccc([N+](=O)[O-])cc1` (centres undefined): the minimum inhibitory concentration (MIC) came to 8 µg/mL (≈ 21 µM).
In the case of `Cc1cc(C)cc(NC(=O)/C=C/C(=O)NC2Cc3ccccc3NC2=O)c1` (centres undefined), the MIC was found to be 4 µg/mL (≈ 11 µM). This MIC lies about 2-fold lower than the previous one.

A further assay deals with Aspergillus fumigatus. Put plainly: Antifungal activity against Aspergillus fumigatus GIMCC 3.19 incubated for 48 hrs by two-fold broth dilution analysis. The class given is functional.
Conditions: not given
A digest of the protocol:
as §2
Compound `COc1ccc(NC(=O)/C=C/C(=O)NC2Cc3ccccc3NC2=O)cc1` (centres undefined) registered an MIC of 4 µg/mL (≈ 10.9 µM).
With `O=C(/C=C/C(=O)NC1Cc2ccccc2NC1=O)Nc1ccc([N+](=O)[O-])cc1` (centres undefined), 4 µg/mL (≈ 10.5 µM) was the least that counted as inhibitory (MIC).
Compound `Cc1cc(C)cc(NC(=O)/C=C/C(=O)NC2Cc3ccccc3NC2=O)c1` (centres undefined) displayed a minimum inhibitory concentration (MIC) of 2 µg/mL (≈ 5.5 µM). Compared with the last compound, the MIC is about 2-fold lower.

Another assay concerns Staphylococcus aureus. Put plainly: Antibacterial activity against Staphylococcus aureus ATCC 25923.
Conditions: not given
Type of assay: functional. A digest of the protocol: (§3)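 Two-fold serial broth dilution in 96-well plates following National Committee standards; compounds tested at different concentrations. Medium: beef extract peptone (1% peptone, 0.3% beef extract, 0.5% NaCl). Incubation 18–24 h. MIC recorded; streptomycin and norfloxacin as control drugs; each group tested in triplicate.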
`COc1ccc(NC(=O)/C=C/C(=O)NC2Cc3ccccc3NC2=O)cc1` (centres undefined) registered a minimum inhibitory concentration (MIC) of 128 µg/mL (≈ 350 µM).
Consider `O=C(/C=C/C(=O)NC1Cc2ccccc2NC1=O)Nc1ccc([N+](=O)[O-])cc1` (centres undefined), for which the MIC came to 128 µg/mL (≈ 337 µM).
On the same count and under the same terms, in the case of `Cc1cc(C)cc(NC(=O)/C=C/C(=O)NC2Cc3ccccc3NC2=O)c1` (centres undefined) it was 128 µg/mL (≈ 352 µM).

In another assay the test system is Bacillus subtilis. Briefly: Antibacterial activity against Bacillus subtilis ATCC 6633. Type of assay: functional.
Conditions: not given
The method in brief:
as §3
For `COc1ccc(NC(=O)/C=C/C(=O)NC2Cc3ccccc3NC2=O)cc1` (centres undefined), the MIC worked out at 256 µg/mL (≈ 701 µM).
The same measure, in the same setting: in the case of `O=C(/C=C/C(=O)NC1Cc2ccccc2NC1=O)Nc1ccc([N+](=O)[O-])cc1` (centres undefined) it was 256 µg/mL (≈ 673 µM); in that of `Cc1cc(C)cc(NC(=O)/C=C/C(=O)NC2Cc3ccccc3NC2=O)c1` (centres undefined), 256 µg/mL (≈ 704 µM).

A further assay has as its system Pseudomonas aeruginosa. Put plainly: Antibacterial activity against Pseudomonas aeruginosa ATCC 9027. The class given is functional.
Conditions: not given
The method in brief:
as §3
Take `COc1ccc(NC(=O)/C=C/C(=O)NC2Cc3ccccc3NC2=O)cc1` (centres undefined): 512 µg/mL (≈ 1400 µM) was the least that counted as inhibitory (MIC).
`O=C(/C=C/C(=O)NC1Cc2ccccc2NC1=O)Nc1ccc([N+](=O)[O-])cc1` (centres undefined): the lowest concentration to inhibit growth (MIC) was 512 µg/mL (≈ 1350 µM).
The same measure, in the same setting: in the case of `Cc1cc(C)cc(NC(=O)/C=C/C(=O)NC2Cc3ccccc3NC2=O)c1` (centres undefined) it was 256 µg/mL (≈ 704 µM).

For a further assay, the system named is Proteus vulgaris. Put plainly: Antibacterial activity against Bacillus proteus ATCC 8427.
Conditions: not given
The class given is functional. A digest of the protocol:
as §3
In the case of `COc1ccc(NC(=O)/C=C/C(=O)NC2Cc3ccccc3NC2=O)cc1` (centres undefined), the minimal inhibitory concentration (MIC) came out at 256 µg/mL (≈ 701 µM).
As to `O=C(/C=C/C(=O)NC1Cc2ccccc2NC1=O)Nc1ccc([N+](=O)[O-])cc1` (centres undefined), the lowest concentration to inhibit growth (MIC) was 256 µg/mL (≈ 673 µM).
The compound `Cc1cc(C)cc(NC(=O)/C=C/C(=O)NC2Cc3ccccc3NC2=O)c1` (centres undefined) had an MIC of 512 µg/mL (≈ 1410 µM).

The test system of another assay is Escherichia coli. Put plainly: Antibacterial activity against Escherichia coli JM 109.
Conditions: not given
`COc1ccc(NC(=O)/C=C/C(=O)NC2Cc3ccccc3NC2=O)cc1` (centres undefined) yielded a minimum inhibitory concentration (MIC) of 512 µg/mL (≈ 1400 µM).
Same read-out and setting: in the case of `O=C(/C=C/C(=O)NC1Cc2ccccc2NC1=O)Nc1ccc([N+](=O)[O-])cc1` (centres undefined) it was 256 µg/mL (≈ 673 µM).
The compound `Cc1cc(C)cc(NC(=O)/C=C/C(=O)NC2Cc3ccccc3NC2=O)c1` (centres undefined) came in with a minimum inhibitory concentration (MIC) of 256 µg/mL (≈ 704 µM).
